Key:
Format in all cases: functional
Settings in all cases: read-out: GI
[1] = test system: Candida albicans; assay: Antifungal activity against Candida albicans CAI4 expressing delta-cph1/delta-efg1 gene assessed as growth inhibition at 1 ug/ml by CLSI M27-A3 method
In short: (§1)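 CLSI M27-A3 broth microdilution in RPMI, read after 48 h. Strains pre-grown 18 h in YEPD at 30°C. Final inoculum 0.5×10^2–2.5×10^3 cells/ml. Two-fold dilutions in RPMI came from a 1600 µg/ml stock in water with 9% DMSO; final DMSO was 0.09%. OD405 read, % inhibition = 100 − (CTW−SCW)/(GCW−SCW). Triplicate on three occasions, mean±SD.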

[2] = test system: Candida albicans; assay: Antifungal activity against Candida albicans CAI4 expressing delta-cph1 (CPH1) gene assessed as growth inhibition at 1 ug/ml by CLSI M27-A3 method; in short: as §1
[3] = test system: Candida albicans; assay: Antifungal activity against Candida albicans 90028 assessed as growth inhibition at 1 ug/ml by CLSI M27-A3 method; in short: as §1
[4] = test system: Candida albicans; assay: Antifungal activity against Candida albicans CAI4 expressing delta-cph1 gene assessed as growth inhibition at 1 ug/ml by CLSI M27-A3 method; in short: as §1
[5] = test system: Candida albicans; assay: Antifungal activity against Candida albicans CAI4 expressing delta-efg1 (EFG1) gene assessed as growth inhibition at 1 ug/ml by CLSI M27-A3 method; in short: as §1
[6] = test system: Candida albicans; assay: Antifungal activity against Candida albicans CAI4 expressing delta-cph1/delta-efg1 (EFG1) gene assessed as growth inhibition at 1 ug/ml by CLSI M27-A3 method; in short: as §1
[7] = test system: Candida albicans; assay: Antifungal activity against Candida albicans CAI4 expressing delta-efg1 gene assessed as growth inhibition at 1 ug/ml by CLSI M27-A3 method
In short: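 CLSI M27-A3 broth microdilution in RPMI. Final inoculum 0.5×10^2 to 2.5×10^3 cells/ml. Seven two-fold concentrations from 0.25 to 16 µg/ml, with DMSO held at 0.09% (v/v) in all wells. Compound-free growth controls and sterility controls are run for each strain. […] Triplicate on three occasions.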

Measured: inhibition of growth at 1 µg/mL

C[C@@H]1[C@H](O)[C@@H](C)/C=C/C=C/C=C/C=C/C=C/C=C/C=C/[C@H](O[C@@H]2O[C@H](C)[C@@H](O)[C@H](N)[C@@H]2O)C[C@@H]2O[C@](O)(C[C@@H](O)C[C@@H](O)[C@H](O)CC[C@@H](O)C[C@@H](O)CC(=O)O[C@H]1C)C[C@H](O)[C@H]2C(=O)O [AMPHOTERICIN B]
100%: all assays above

Source: ChEMBL document CHEMBL3351861, “New synthetic sulfone derivatives inhibit growth, adhesion and the leucine arylamidase APE2 gene expression of Candida albicans in vitro” (2015)
